Experimental findings from ChEMBL document CHEMBL1152432, “2-Arylamino-4-amino-5-aroylthiazoles. "One-pot" synthesis and biological evaluation of a new class of inhibitors of tubulin polymerization” (J Med Chem, 2009) are described below.

One test relates to L1210. Briefly: Antiproliferative activity against mouse L1210 cells after 2 days by coulter counter method. The format is functional, cell-based. To be noted: L1210, 48 h. The essentials: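 Cells seeded at 300,000-500,000 cells/mL, mixed 1:1 with compound dilutions and incubated 2 days at 37 °C. Cell number counted by Coulter counter. IC50 is the concentration giving 50% inhibition of proliferation, taken from dose-response curves. Mean ± SE of at least three independent experiments.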

Another test relates to FM3A. Briefly: Antiproliferative activity against mouse FM3A cells after 2 days by coulter counter method. The format is functional, cell-based. To be noted: 48 h. The essentials:
(§1)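 Cells seeded at 300,000-500,000 cells/mL, mixed 1:1 with compound dilutions and incubated 2 days at 37 °C. Cell number counted by Coulter counter. Mean ± SE of at least three independent experiments.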

The test system of another test is MOLT-4. Briefly: Antiproliferative activity against human MOLT4 cells after 2 days by coulter counter method. As to conditions: MOLT-4, 48 h. The format is functional, cell-based. The essentials:
as §1

The next test deals with CCRF-CEM. Briefly: Antiproliferative activity against human CEM cells after 2 days by coulter counter method. The format is functional, cell-based. To be noted: 48 h. In a few lines: as §1
The subject of test [1] is HeLa. Briefly: Antiproliferative activity against human HeLa cells after 2 days by coulter counter method. To be noted: 48 h. The format is functional, cell-based. The essentials: as §1
Test [2] can be described thus: Inhibition of bovine brain tubulin polymerization by turbidimetry. Details: species or system Bos taurus. In a few lines:
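Purified bovine brain tubulin (10 μM) preincubated with varying compound concentrations in glutamate buffer at 30 °C, then chilled to 0 °C. GTP added, mixtures warmed to 30 °C in a recording spectrophotometer and assembly followed turbidimetrically.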

A further test is filed under the species Bos taurus. Briefly: Displacement of [3H]colchicine from bovine brain tubulin at 1 uM. In a few lines: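 Reaction mixtures held 1 μM bovine brain tubulin, 5 μM [3H]colchicine and 1 μM test compound. Inhibition of radiolabelled colchicine binding to tubulin was measured.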
A general note: In a radioligand displacement assay an active substance lowers the binding of a labelled ligand.

For test [3], the system named is HeLa. Briefly: Cell cycle arrest in human HeLa cells assessed as accumulation at G1 phase at 30 nM after 24 hrs uisng propidium iodide staining by flow cytometry. The format is functional. In a few lines: (§2)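 Exponentially growing HeLa cells (5×10^5) treated 24 h. Floating and trypsinized cells pooled, fixed in ice-cold 70% ethanol, lysed with RNaseA buffer and stained with propidium iodide. DNA histograms acquired by flow cytometry. Percentages of G1, S and G2/M phases calculated on living cells, with the sub-G1 peak also scored.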
On the technique in general: A flow cytometer gives signals particle by particle.

The test system of test [4] is HeLa. Briefly: Cell cycle arrest in human HeLa cells assessed as accumulation at S phase at 30 nM after 24 hrs uisng propidium iodide staining by flow cytometry. The format is functional. In a few lines:
as §2

For test [5], the system named is HeLa. Briefly: Cell cycle arrest in human HeLa cells assessed as accumulation at G2/M phase at 30 nM after 24 hrs uisng propidium iodide staining by flow cytometry. The format is functional. The essentials: as §2
The subject of test [6] is HeLa. Briefly: Cell cycle arrest in human HeLa cells assessed as accumulation at subG1 phase at 30 nM after 24 hrs uisng propidium iodide staining by flow cytometry. The format is functional. In a few lines: as §2
The subject of test [7] is HeLa. Briefly: Induction of apoptosis in human HeLa cells assessed as appearance of hypodiploid cells after 24 hrs using propidium iodide staining by flow cytometry. The format is functional, cell-based. The essentials: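 HeLa cells (5×10^5, exponential growth) exposed to a range of concentrations for 24 h, then ethanol-fixed (70%, ice-cold), RNaseA-treated and propidium iodide-stained for flow cytometry. Apoptotic fraction taken as the cells forming a sub-G1 peak.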

One may read the IC50 as the point on the concentration scale where inhibition reaches its midpoint. A high value points to weaker potency. Broadly, the inhibition is the change of the read-out against control, counted positive when it falls. With `COc1ccc(Nc2nc(N)c(C(=O)c3ccccc3OC)s2)cc1`, the half-maximal inhibitory concentration (IC50) is 31 nM with L1210; 52 nM with FM3A; 18 nM in the test on MOLT-4; 17 nM in the test on CCRF-CEM; 17 nM with HeLa [1]; 1400 nM in [2]. The inhibition in the test filed under Bos taurus turned out to be 77%. For the same compound, the Activity is 38.5% with HeLa [3]; 20.4% in the test with HeLa [4]; 40.1% with HeLa [5]; 28.6% with HeLa [6]; “Dose-dependent effect” in the test on HeLa [7].
